Consider 22 compounds from ChEMBL document CHEMBL5352453, “Hit-to-lead optimization of a 2-aminobenzimidazole series as new candidates for chagas disease” (Eur J Med Chem, 2023).

pIC50: −log10 of the molar value.

Series [1] in a line: Metabolic stability in CD1 mouse liver microsomes assessed as intrinsic clearance measured upto 60 mins by LC-MS/MS analysis. The series is classed as ADME. The note with it: read-out: CLH. In short, it runs like this: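 CD1 mouse liver microsomes at 0.25 mg/mL, compound at 0.5 µM, pH 7.4, 37 °C, started with NADPH. Sampled at 0, 5, 10, 20, 30 and 60 min and quenched with acetonitrile:methanol containing tolbutamide. Measured by LC-MS/MS; CLint (k × 1000/0.25, µL/min/mg) derived by non-linear regression of % remaining over time.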

The test system of the next series is Trypanosoma cruzi. The series is described as follows: Antitrypanosomal activity against Trypanosoma cruzi Tulahuen CL2 amastigotes expressing beta galactosidase infected in human MRC5 cells assessed as reduction in parasite burden using chlorophenol red beta-D-galactopyranoside as substrate and measured after 7 days by spectrophotometric analysis. The note with it: Tulahuen CL2, MRC5, 168 h. The series is classed as functional, organism-based. In short, it runs like this:
(§1)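 T. cruzi Tulahuen CL2 β-galactosidase strain grown in MRC-5 cells (MEM, 5% heat-inactivated FCS, 37 °C, 5% CO2). MRC-5 cells (4 x 10^3/well) plus parasites (4 x 10^4/well) exposed 7 days to 4-fold dilutions from 64 µM down; final DMSO <1%. CPRG with Nonidet added, absorbance at 540 nm after 4 h. IC50 calculated against untreated-infected (100%) and non-infected (0%) controls. SI = MRC-5 CC50/IC50.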

Series [2] in a line: Selectivity index, ratio of CC50 for cytotoxicity against human MRC5 cells to EC50 for Trypanosoma cruzi Tulahuen CL2 amastigotes expressing beta galactosidase infected in human MRC5 cells. The series is classed as toxicity, cell-based. The conditions noted are these: read-out: Selectivity Index. In short, it runs like this: as §1

On to `CCCn1c(NC(=O)Cc2ccc(Cl)cc2)nc2ccccc21`, for which the microsomal CLint in series [1] was 3090 µL/min/mg. Also, the negative-log IC50 (pIC50) with Trypanosoma cruzi was 5.72.

Regarding `CCCn1c(NC(=O)Cc2ccc(Cl)cc2)nc2ccc(F)cc21`, in series [1], the microsomal CLint stood at 1590 µL/min/mg. The selectivity ratio in series [2] amounted to 102. Further, the negative-log IC50 (pIC50) with Trypanosoma cruzi is 6.25.

Regarding `CCCn1c(NC(=O)Cc2ccc(F)cc2)nc2ccc(C(=O)NCOC)cc21`, the microsomal CLint in series [1] stood at 128 µL/min/mg. Also, the selectivity ratio in series [2] came out at 7. The pIC50 in the series on Trypanosoma cruzi was 5.08.

For `CCCn1c(NC(=O)c2cccnc2)nc2cccnc21`, the microsomal CLint in series [1] was 275 µL/min/mg. Further, in series [2], the selectivity ratio is more than 15. Besides, the pIC50 in the series on Trypanosoma cruzi was 5.36.

In the case of `CCCn1c(NC(=O)Cc2ccc(F)cc2)nc2ccc(C(=O)N3CCOCC3)cc21`, the microsomal CLint in series [1] was determined as 23 µL/min/mg. Moreover, the selectivity ratio in series [2] is more than 2. The pIC50 in the series on Trypanosoma cruzi was 4.46.

Take `CCCn1c(NC(=O)c2ccccn2)nc2cccnc21`: the microsomal CLint in series [1] worked out at 265 µL/min/mg. The selectivity ratio in series [2] is more than 8. Besides, in the series on Trypanosoma cruzi, the pIC50 is 5.08.

For `N#Cc1ccc2nc(NC(=O)c3ccc(C(F)(F)F)nc3)n(C3CC3)c2c1`, the microsomal CLint in series [1] was 1350 µL/min/mg. Further, the pIC50 with Trypanosoma cruzi was less than 4.19.

For the compound `COCCn1c(NC(=O)c2ccc(C(F)(F)F)nc2)nc2ccc(C#N)cc21`, the selectivity ratio in series [2] is 1. Further, in the series on Trypanosoma cruzi, the pIC50 was 4.19.

Regarding `CCCn1c(NC(=O)Cc2ccc(F)cc2)nc2ccc(C(=O)NC)cc21`, the microsomal CLint in series [1] is 66 µL/min/mg. Moreover, the selectivity ratio in series [2] stood at 1. In the series with Trypanosoma cruzi, the pIC50 is 4.47.

For the compound `CCCn1c(NC(=O)c2cccc(C(F)(F)F)n2)nc2cccnc21`, the microsomal CLint in series [1] worked out at 285 µL/min/mg. In addition, in series [2], the selectivity ratio was more than 27. Besides, the negative logarithm of the IC50 (pIC50) with Trypanosoma cruzi was 5.62.

On to `CCCn1c(NC(=O)c2cccnc2)nc2cc(F)c(F)cc21`, for which the microsomal CLint in series [1] is 446 µL/min/mg. Besides, the selectivity ratio in series [2] is more than 30. Also, the negative logarithm of the IC50 (pIC50) in the series on Trypanosoma cruzi was 5.68.

For `CCCn1c(NC(=O)Cc2ccc(Cl)cc2)nc2ccc(C#N)cc21`, the microsomal CLint in series [1] came to 226 µL/min/mg. The selectivity ratio in series [2] is more than 3. In the series on Trypanosoma cruzi, the negative-log IC50 (pIC50) is 4.62.

As to `CCCn1c(NC(=O)c2cccc(C(F)(F)F)n2)nc2ccc(F)cc21`, in series [1], the microsomal CLint was found to be 467 µL/min/mg. In addition, the selectivity ratio in series [2] is more than 28. In addition, the negative logarithm of the IC50 (pIC50) in the series on Trypanosoma cruzi was 5.64.

On to `CCCn1c(NC(=O)c2cccnc2)nc2ccc(C#N)cc21`, for which the microsomal CLint in series [1] came to 200 µL/min/mg. Further, the selectivity ratio in series [2] was more than 4. Further, the negative logarithm of the IC50 (pIC50) in the series with Trypanosoma cruzi is 4.74.

On to `CCCn1c(NC(=O)Cc2ccc(F)cc2)nc2cc(F)c(F)cc21`, for which, in series [1], the microsomal CLint worked out at 399 µL/min/mg. Moreover, the selectivity ratio in series [2] was more than 121. Also, the pIC50 in the series with Trypanosoma cruzi was 6.28.

In the case of `N#Cc1ccc2nc(NC(=O)c3ccnc(C(F)(F)F)c3)n(CCF)c2c1`, the selectivity ratio in series [2] was 1. Moreover, the negative logarithm of the IC50 (pIC50) in the series with Trypanosoma cruzi was 4.31.

As for `CCCn1c(NC(=O)Cc2ccc(F)cc2)nc2ccc(C(=O)OC)cc21`, the microsomal CLint in series [1] was determined as 1250 µL/min/mg. The selectivity ratio in series [2] was 35. Further, the negative logarithm of the IC50 (pIC50) in the series on Trypanosoma cruzi is 6.28.

On to `CCCn1c(NC(=O)Cc2cc(F)ccc2F)nc2cc(F)c(F)cc21`, for which, in series [1], the microsomal CLint worked out at 389 µL/min/mg. Also, the selectivity ratio in series [2] stood at 52. In the series with Trypanosoma cruzi, the negative logarithm of the IC50 (pIC50) was 6.24.

With `CCCn1c(NC(=O)Cc2ccc(F)cc2)nc2c(F)cccc21`, the microsomal CLint in series [1] came to 715 µL/min/mg. Also, the selectivity ratio in series [2] is 1. The pIC50 with Trypanosoma cruzi was less than 4.19.

In the case of `CCCn1c(NC(=O)Cc2ccc(Cl)cc2)nc2cc(C(F)(F)F)ccc21`, the microsomal CLint in series [1] is 283 µL/min/mg. Moreover, the selectivity ratio in series [2] was 15. The pIC50 in the series on Trypanosoma cruzi was 6.13.

Consider `CCCn1c(NC(=O)Cc2ccc(F)cc2)nc2cccnc21`, for which the microsomal CLint in series [1] amounted to 1500 µL/min/mg. In series [2], the selectivity ratio was more than 49. Also, the negative logarithm of the IC50 (pIC50) with Trypanosoma cruzi is 5.89.

For `CCCn1c(NC(=O)Cc2ccc(Cl)cc2)nc2cc(F)ccc21`, the microsomal CLint in series [1] is 1510 µL/min/mg. In addition, the selectivity ratio in series [2] was more than 70. In addition, the negative logarithm of the IC50 (pIC50) in the series with Trypanosoma cruzi was 6.04.
